Reference: ChEMBL document CHEMBL4130549, “Synthesis and bioactivities study of new antibacterial peptide mimics: The dialkyl cationic amphiphiles” (Eur J Med Chem, 2018)
Active and inactive are the calls of the source. The rule behind the calls is not given here.

Columns and labels:
Staphylococcus aureus [1] = test: Antibacterial activity against methicillin-resistant Staphylococcus aureus isolate M10 after 16 to 20 hrs by broth microdilution method; assay type: functional
Summary of the method: (§1)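 CLSI broth microdilution in cation-adjusted Mueller-Hinton broth. A 4-6 h culture was diluted to about 10⁶ CFU/mL and mixed 1:1 with twofold compound dilutions (256–0.5 µg/mL before mixing) prepared from aqueous stocks. Plates were incubated at 37 °C for 16-20 h. Each concentration was tested in duplicate, and the experiment was repeated at least twice.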

Staphylococcus aureus [2] = test: Antibacterial activity against methicillin-resistant Staphylococcus aureus isolate M1 after 16 to 20 hrs by broth microdilution method; assay type: functional; summary of the method: as §1
Klebsiella pneumoniae [3] = test: Antibacterial activity against carbapenemase-producing Klebsiella pneumoniae isolate K9 after 16 to 20 hrs by broth microdilution method; assay type: functional
Summary of the method: (§2)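 Broth microdilution per CLSI in cation-adjusted Mueller-Hinton broth; 4-6 h cultures (~10⁸ CFU/mL) diluted to ~10⁶ CFU/mL and mixed 1:1 with twofold dilutions of water-dissolved compound (256 to 0.5 µg/mL). Incubated 16-20 h at 37 °C; MIC read visually. Each concentration run in duplicate, whole experiment repeated at least twice. MRSA, KPC and NDM-1 strains were clinical isolates.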

Klebsiella pneumoniae [4] = test: Antibacterial activity against carbapenemase-producing Klebsiella pneumoniae isolate K6 after 16 to 20 hrs by broth microdilution method; assay type: functional; summary of the method: as §2
Enterobacteriaceae [5] = test: Antibacterial activity against NDM-1-producing Enterobacteriaceae isolate N3 after 16 to 20 hrs by broth microdilution method; assay type: functional; summary of the method: as §2
[6] = Hemolytic activity in sheep RBC after 1 hr; assay type: ADME, cell-based, Ovis aries, Erythrocyte; details: sheep red blood cells (erythrocytes)
Summary of the method: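 Sheep RBCs suspended at 5% in PBS; 150 µL added to 50 µL compound dilutions (5120 to 10 µg/mL series). Incubated 1 h at 37 °C, then centrifuged; supernatant absorbance read at 540 nm. Lysis (%) = (A−A0)/(Atotal−A0)×100, with untreated 5% RBC as A0 and 0.1% Triton X-100 as total.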

Escherichia coli [7] = test: Induction of outer membrane permeabilization in Escherichia coli ATCC 25922 at 20 ug/ml measured every 2 mins for 12 mins by NPN staining based fluorescence assay; assay type: functional, organism-based
Summary of the method: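 Mid-log E. coli (~10^8 CFU/mL) in black plates pre-incubated about 40 min with NPN (10 µM, 50 µL). Baseline read 8 min (ex 350/em 420 nm), then compound added to 20 µg/mL final and fluorescence followed every 2 min for 12 min. Water-treated control.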

Klebsiella pneumoniae [8] = test: Antibacterial activity against carbapenemase-producing Klebsiella pneumoniae isolate K7 after 16 to 20 hrs by broth microdilution method; assay type: functional; summary of the method: as §2
Staphylococcus aureus [9] = test: Antibacterial activity against methicillin-resistant Staphylococcus aureus isolate M9 after 16 to 20 hrs by broth microdilution method; assay type: functional; summary of the method: as §1
Klebsiella pneumoniae [10] = test: Antibacterial activity against carbapenemase-producing Klebsiella pneumoniae isolate K3 after 16 to 20 hrs by broth microdilution method; assay type: functional; summary of the method: as §2
Escherichia coli [11] = test: Antibacterial activity against Escherichia coli ATCC 25922 after 16 to 20 hrs by broth microdilution method; assay type: functional; summary of the method: as §2
Escherichia coli [12] = test: Induction of cytoplasmic membrane depolarization in Escherichia coli ATCC 25922 at 20 ug/ml measured every 2 mins for 12 mins by diSC35 staining based fluorescence assay; assay type: functional, organism-based
Summary of the method: (§3)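 Mid-log cells (4–6 h) pelleted, washed and resuspended (~10^8 CFU/mL) in PBS for S. aureus, or in 5 mM HEPES, 5 mM glucose and 100 mM KCl (1:1:1) for E. coli. Preloaded with diSC35 (10 µM, 50 µL), 30 min for S. aureus and 40 min plus EDTA (200 µM, 50 µL) for E. coli. Baseline read 8 min (ex 622/em 670 nm), then compound added to 20 µg/mL final and read every 2 min for 12 min. Water control.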

Enterobacteriaceae [13] = test: Antibacterial activity against NDM-1-producing Enterobacteriaceae isolate N9 after 16 to 20 hrs by broth microdilution method; assay type: functional; summary of the method: as §2
Klebsiella pneumoniae [14] = test: Antibacterial activity against carbapenemase-producing Klebsiella pneumoniae isolate K10 after 16 to 20 hrs by broth microdilution method; assay type: functional; summary of the method: as §2
Staphylococcus aureus [15] = test: Induction of cytoplasmic membrane depolarization in Staphylococcus aureus ATCC 29213 at 20 ug/ml measured every 2 mins for 12 mins by diSC35 staining based fluorescence assay; assay type: functional, organism-based; summary of the method: as §3
Staphylococcus aureus [16] = test: Antibacterial activity against methicillin-resistant Staphylococcus aureus isolate M3 after 16 to 20 hrs by broth microdilution method; assay type: functional; summary of the method: as §1
Enterobacteriaceae [17] = test: Antibacterial activity against NDM-1-producing Enterobacteriaceae isolate N7 after 16 to 20 hrs by broth microdilution method; assay type: functional; summary of the method: as §2
Enterobacteriaceae [18] = test: Antibacterial activity against NDM-1-producing Enterobacteriaceae isolate N1 after 16 to 20 hrs by broth microdilution method; assay type: functional; summary of the method: as §2
Enterobacteriaceae [19] = test: Antibacterial activity against NDM-1-producing Enterobacteriaceae after 16 to 20 hrs by broth microdilution method; assay type: functional; summary of the method: as §2
Enterobacteriaceae [20] = test: Antibacterial activity against NDM-1-producing Enterobacteriaceae isolate N10 after 16 to 20 hrs by broth microdilution method; assay type: functional; summary of the method: as §2
Escherichia coli [21] = test: Induction of inner membrane permeabilization in Escherichia coli ATCC 25922 at 20 ug/ml measured every 2 mins for 12 mins by propidium iodide staining based fluorescence assay; assay type: functional, organism-based
Summary of the method: (§4)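 Mid-log cells (~10^8 CFU/mL) pre-incubated with propidium iodide (10 µM, 50 µL), 30 min for S. aureus and 40 min for E. coli. Fluorescence (ex 535/em 617 nm) read for 8 min, then compound added to 20 µg/mL final and monitored every 2 min for 12 min. Water-treated control.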

Enterobacteriaceae [22] = test: Antibacterial activity against NDM-1-producing Enterobacteriaceae isolate N6 after 16 to 20 hrs by broth microdilution method; assay type: functional; summary of the method: as §2
Enterobacteriaceae [23] = test: Antibacterial activity against NDM-1-producing Enterobacteriaceae isolate N4 after 16 to 20 hrs by broth microdilution method; assay type: functional; summary of the method: as §2
Staphylococcus aureus [24] = test: Antibacterial activity against methicillin-resistant Staphylococcus aureus isolate M7 after 16 to 20 hrs by broth microdilution method; assay type: functional; summary of the method: as §1
Staphylococcus aureus [25] = test: Antibacterial activity against methicillin-resistant Staphylococcus aureus isolate M4 after 16 to 20 hrs by broth microdilution method; assay type: functional; summary of the method: as §1
Staphylococcus aureus [26] = test: Antibacterial activity against methicillin-resistant Staphylococcus aureus isolate M5 after 16 to 20 hrs by broth microdilution method; assay type: functional; summary of the method: as §1
Klebsiella pneumoniae [27] = test: Antibacterial activity against carbapenemase-producing Klebsiella pneumoniae isolate K1 after 16 to 20 hrs by broth microdilution method; assay type: functional; summary of the method: as §2
Staphylococcus aureus [28] = test: Induction of inner membrane permeabilization in Staphylococcus aureus ATCC 29213 at 20 ug/ml measured every 2 mins for 12 mins by propidium iodide staining based fluorescence assay; assay type: functional, organism-based; summary of the method: as §4
Staphylococcus aureus [29] = test: Antibacterial activity against Staphylococcus aureus ATCC 29213 after 16 to 20 hrs by broth microdilution method; assay type: functional; summary of the method: as §1
Staphylococcus aureus [30] = test: Antibacterial activity against methicillin-resistant Staphylococcus aureus isolate M8 after 16 to 20 hrs by broth microdilution method; assay type: functional; summary of the method: as §1
Klebsiella pneumoniae [31] = test: Antibacterial activity against carbapenemase-producing Klebsiella pneumoniae isolate K2 after 16 to 20 hrs by broth microdilution method; assay type: functional; summary of the method: as §2
Enterobacteriaceae [32] = test: Antibacterial activity against NDM-1-producing Enterobacteriaceae isolate N2 after 16 to 20 hrs by broth microdilution method; assay type: functional; summary of the method: as §2
Enterobacteriaceae [33] = test: Antibacterial activity against NDM-1-producing Enterobacteriaceae isolate N5 after 16 to 20 hrs by broth microdilution method; assay type: functional; summary of the method: as §2
Salmonella enterica = test: Antibacterial activity against Salmonella enterica after 16 to 20 hrs by broth microdilution method; assay type: functional; summary of the method: as §2
Enterococcus faecalis = test: Antibacterial activity against Enterococcus faecalis after 16 to 20 hrs by broth microdilution method; assay type: functional; summary of the method: as §2
Staphylococcus aureus [34] = test: Antibacterial activity against methicillin-resistant Staphylococcus aureus isolate M6 after 16 to 20 hrs by broth microdilution method; assay type: functional; summary of the method: as §1
Klebsiella pneumoniae [35] = test: Antibacterial activity against carbapenemase-producing Klebsiella pneumoniae isolate K5 after 16 to 20 hrs by broth microdilution method; assay type: functional; summary of the method: as §2
Staphylococcus aureus [36] = test: Antibacterial activity against methicillin-resistant Staphylococcus aureus after 16 to 20 hrs by broth microdilution method; assay type: functional; summary of the method: as §1
Enterobacteriaceae [37] = test: Antibacterial activity against NDM-1-producing Enterobacteriaceae isolate N8 after 16 to 20 hrs by broth microdilution method; assay type: functional; summary of the method: as §2
Klebsiella pneumoniae [38] = test: Antibacterial activity against carbapenemase-producing Klebsiella pneumoniae isolate K4 after 16 to 20 hrs by broth microdilution method; assay type: functional; summary of the method: as §2
Staphylococcus aureus [39] = test: Antibacterial activity against methicillin-resistant Staphylococcus aureus isolate M2 after 16 to 20 hrs by broth microdilution method; assay type: functional; summary of the method: as §1
Klebsiella pneumoniae [40] = test: Antibacterial activity against carbapenemase-producing Klebsiella pneumoniae isolate K8 after 16 to 20 hrs by broth microdilution method; assay type: functional; summary of the method: as §2
Klebsiella pneumoniae [41] = test: Antibacterial activity against carbapenemase-producing Klebsiella pneumoniae after 16 to 20 hrs by broth microdilution method; assay type: functional; summary of the method: as §2

CCCCCCCN(CCCCCCC)C(=O)[C@@H](N)CCCCN.Cl.Cl
MIC (Staphylococcus aureus [1]): 4 µg/mL | MIC (Staphylococcus aureus [2]): 8 µg/mL | MIC (Klebsiella pneumoniae [3]): 16 µg/mL | MIC (Klebsiella pneumoniae [4]): 16 µg/mL | MIC (Enterobacteriaceae [5]): 32 µg/mL | HC50 at 1 h [6]: 434 µg/mL | Activity (Escherichia coli [7]): Active | MIC (Klebsiella pneumoniae [8]): 16 µg/mL | MIC (Staphylococcus aureus [9]): 4 µg/mL | MIC (Klebsiella pneumoniae [10]): 16 µg/mL | MIC (Escherichia coli [11]): 8 µg/mL | Activity (Escherichia coli [12]): Active | MIC (Enterobacteriaceae [13]): 16 µg/mL | MIC (Klebsiella pneumoniae [14]): 16 µg/mL | Activity (Staphylococcus aureus [15]): Active | MIC (Staphylococcus aureus [16]): 16 µg/mL | MIC (Enterobacteriaceae [17]): 32 µg/mL | MIC (Enterobacteriaceae [18]): 32 µg/mL | MIC (Enterobacteriaceae [19]): 16 µg/mL | MIC (Enterobacteriaceae [20]): 16 µg/mL | Activity (Escherichia coli [21]): Active | MIC (Enterobacteriaceae [22]): 16 µg/mL | MIC (Enterobacteriaceae [23]): 32 µg/mL | MIC (Staphylococcus aureus [24]): 4 µg/mL | MIC (Staphylococcus aureus [25]): 16 µg/mL | MIC (Staphylococcus aureus [26]): 8 µg/mL | MIC (Klebsiella pneumoniae [27]): 16 µg/mL | Activity (Staphylococcus aureus [28]): Active | MIC (Staphylococcus aureus [29]): 8 µg/mL | MIC (Staphylococcus aureus [30]): 8 µg/mL | MIC (Klebsiella pneumoniae [31]): 16 µg/mL | MIC (Enterobacteriaceae [32]): 32 µg/mL | MIC (Enterobacteriaceae [33]): 16 µg/mL | MIC (Salmonella enterica): 16 µg/mL | MIC (Enterococcus faecalis): 8 µg/mL | MIC (Staphylococcus aureus [34]): 4 µg/mL | MIC (Klebsiella pneumoniae [35]): 16 µg/mL | MIC (Staphylococcus aureus [36]): 4 µg/mL | MIC (Enterobacteriaceae [37]): 32 µg/mL | MIC (Klebsiella pneumoniae [38]): 16 µg/mL | MIC (Staphylococcus aureus [39]): 16 µg/mL | MIC (Klebsiella pneumoniae [40]): 16 µg/mL | MIC (Klebsiella pneumoniae [41]): 16 µg/mL
